Measured values from ChEMBL document CHEMBL5724801, “EUbOPEN Chemogenomics Library - Multiplex” (2024).
“And” between values parts separate entries of the source, which are not always exact repeats. Equal values may be shown once.

Test system: Fibroblast
Assay: Multiplex assay against human fibroblast
Format: toxicity, cell-based
Method in brief: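 Values for tubulin, mitochondrial-mass and membrane-permeability phenotypes are per cents of cells with healthy nuclei. These cells were identified by CellPathfinder machine-learning gating of live cells that had been stained at seeding with Hoechst33342, BioTracker Green Microtubule Cytoskeleton Dye, MitoTracker Red and Annexin V Alexa Fluor 680 and imaged on a CQ1 microscope at 37°C and 5% CO2 after compound addition. The gating first set Hoechst high-intensity objects apart from normal cells, then split normal cells into healthy, pyknosed or fragmented nuclei, and pyknosed cells into mitotic or apoptotic.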

[1] = 12 h, 1 µM, compound concentration 1 uM
[2] = 12 h, 10 µM, compound concentration 10 uM
[3] = 24 h, 1 µM, compound concentration 1 uM
[4] = 24 h, 10 µM, compound concentration 10 uM
[5] = 48 h, 1 µM, compound concentration 1 uM
[6] = 48 h, 10 µM, compound concentration 10 uM

COc1cc2nc(N3CCN(C(=O)c4ccco4)CC3)nc(N)c2cc1OC.Cl [PRAZOSIN HYDROCHLORIDE]
Population Apoptotic (%) [1]: 38% and 49%
Population Fragmented Nuclei (%) [1]: 22% and 20%
Population Healthy Nuclei (%) [1]: 57% and 52%
Population Hoechst High Intensity Objects (%) [1]: 1% and 4%
Population Membrane Permeable-Phenotype (%) [1]: 1% and 5%
Population Mitochondria Different-Phenotype (%) [1]: 1% and 7%
Population Mitotic Cells (%) [1]: 61% and 50%
Population Normal (%) [1]: 98% and 95%
Population Pyknosed Nuclei (%) [1]: 19% and 27%
Population Tubulin-Different-Phenotype (%) [1]: 26% and 46%
Total Cell Count [1]: 174 and 194
Population Apoptotic (%) [2]: 44% and 31%
Population Fragmented Nuclei (%) [2]: 23% and 35%
Population Healthy Nuclei (%) [2]: 64% and 42%
Population Hoechst High Intensity Objects (%) [2]: 1% and 5%
Population Membrane Permeable-Phenotype (%) [2]: 0% and 9%
Population Mitochondria Different-Phenotype (%) [2]: 7% and 3%
Population Mitotic Cells (%) [2]: 56% and 68%
Population Normal (%) [2]: 98% and 94%
Population Pyknosed Nuclei (%) [2]: 12% and 21%
Population Tubulin-Different-Phenotype (%) [2]: 49% and 65%
Total Cell Count [2]: 198 and 155
Population Apoptotic (%) [3]: 50% and 45%
Population Fragmented Nuclei (%) [3]: 20%
Population Healthy Nuclei (%) [3]: 63% and 57%
Population Hoechst High Intensity Objects (%) [3]: 2% and 7%
Population Membrane Permeable-Phenotype (%) [3]: 0% and 12%
Population Mitochondria Different-Phenotype (%) [3]: 2% and 3%
Population Mitotic Cells (%) [3]: 50% and 54%
Population Normal (%) [3]: 97% and 92%
Population Pyknosed Nuclei (%) [3]: 15% and 21%
Population Tubulin-Different-Phenotype (%) [3]: 28% and 58%
Total Cell Count [3]: 181 and 185
Population Apoptotic (%) [4]: 46% and 61%
Population Fragmented Nuclei (%) [4]: 23% and 35%
Population Healthy Nuclei (%) [4]: 69% and 49%
Population Hoechst High Intensity Objects (%) [4]: 3% and 7%
Population Membrane Permeable-Phenotype (%) [4]: 0% and 10%
Population Mitochondria Different-Phenotype (%) [4]: 6% and 11%
Population Mitotic Cells (%) [4]: 53% and 38%
Population Normal (%) [4]: 96% and 92%
Population Pyknosed Nuclei (%) [4]: 6% and 15%
Population Tubulin-Different-Phenotype (%) [4]: 45% and 73%
Total Cell Count [4]: 201 and 152
Population Apoptotic (%) [5]: 52% and 66%
Population Fragmented Nuclei (%) [5]: 24% and 29%
Population Healthy Nuclei (%) [5]: 62% and 56%
Population Hoechst High Intensity Objects (%) [5]: 3%
Population Membrane Permeable-Phenotype (%) [5]: 0% and 8%
Population Mitochondria Different-Phenotype (%) [5]: 1% and 6%
Population Mitotic Cells (%) [5]: 47% and 33%
Population Normal (%) [5]: 96%
Population Pyknosed Nuclei (%) [5]: 13% and 14%
Population Tubulin-Different-Phenotype (%) [5]: 22% and 57%
Total Cell Count [5]: 182 and 197
Population Apoptotic (%) [6]: 66% and 46%
Population Fragmented Nuclei (%) [6]: 25% and 42%
Population Healthy Nuclei (%) [6]: 68% and 49%
Population Hoechst High Intensity Objects (%) [6]: 1% and 5%
Population Membrane Permeable-Phenotype (%) [6]: 0% and 5%
Population Mitochondria Different-Phenotype (%) [6]: 4% and 5%
Population Mitotic Cells (%) [6]: 33% and 53%
Population Normal (%) [6]: 98% and 94%
Population Pyknosed Nuclei (%) [6]: 6% and 8%
Population Tubulin-Different-Phenotype (%) [6]: 32% and 48%
Total Cell Count [6]: 201 and 170
